ChEMBL document CHEMBL4342528, “Discovery of a First-in-Class Protein Arginine Methyltransferase 6 (PRMT6) Covalent Inhibitor” (J Med Chem, 2020)
Active and inactive are the calls of the source. The rule behind the calls is not given here.

What was measured:
[1] = biological target: Histone-lysine N-methyltransferase EHMT2 (Homo sapiens) (UniProt Q96KQ7); assay: Inhibition of G9a (unknown origin) assessed as reduction in incorporation of [3H]-labeled methyl group into biotinylated substrate using [3H-SAM] at 10 uM incubated for 1 hr by scintillation proximity assay
Chain of Histone-lysine N-methyltransferase EHMT2 (Homo sapiens) (Q96KQ7 whole entry): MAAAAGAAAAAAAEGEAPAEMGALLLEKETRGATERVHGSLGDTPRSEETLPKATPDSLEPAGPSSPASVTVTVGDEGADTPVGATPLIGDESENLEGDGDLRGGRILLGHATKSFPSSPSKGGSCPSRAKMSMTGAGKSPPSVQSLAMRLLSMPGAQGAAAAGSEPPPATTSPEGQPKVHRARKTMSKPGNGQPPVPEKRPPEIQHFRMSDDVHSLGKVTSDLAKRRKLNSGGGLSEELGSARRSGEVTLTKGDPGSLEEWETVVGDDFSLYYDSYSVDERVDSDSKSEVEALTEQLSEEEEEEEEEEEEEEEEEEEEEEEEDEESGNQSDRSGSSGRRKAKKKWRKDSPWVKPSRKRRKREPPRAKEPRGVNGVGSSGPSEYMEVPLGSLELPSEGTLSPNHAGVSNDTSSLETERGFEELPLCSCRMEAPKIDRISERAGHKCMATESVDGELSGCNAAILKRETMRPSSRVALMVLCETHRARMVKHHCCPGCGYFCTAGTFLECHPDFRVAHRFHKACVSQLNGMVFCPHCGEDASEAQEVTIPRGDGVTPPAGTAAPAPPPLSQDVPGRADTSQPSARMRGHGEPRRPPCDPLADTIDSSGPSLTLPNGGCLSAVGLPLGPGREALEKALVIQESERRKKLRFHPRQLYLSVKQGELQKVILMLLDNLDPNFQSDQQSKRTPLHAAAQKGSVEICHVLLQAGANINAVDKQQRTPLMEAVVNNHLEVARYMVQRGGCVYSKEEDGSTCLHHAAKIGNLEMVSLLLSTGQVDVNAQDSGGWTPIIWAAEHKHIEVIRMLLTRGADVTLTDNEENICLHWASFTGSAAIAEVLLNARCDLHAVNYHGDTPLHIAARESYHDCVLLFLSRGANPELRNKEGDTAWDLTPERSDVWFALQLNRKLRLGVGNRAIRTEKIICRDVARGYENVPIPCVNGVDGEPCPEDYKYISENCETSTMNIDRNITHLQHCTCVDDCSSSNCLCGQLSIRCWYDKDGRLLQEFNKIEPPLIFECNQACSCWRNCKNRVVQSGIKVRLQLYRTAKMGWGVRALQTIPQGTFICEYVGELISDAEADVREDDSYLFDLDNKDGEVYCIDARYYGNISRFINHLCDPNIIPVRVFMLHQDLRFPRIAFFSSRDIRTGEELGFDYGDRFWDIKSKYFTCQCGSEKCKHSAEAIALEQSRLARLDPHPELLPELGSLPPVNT
How it was run: (§1)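 Panel of 33 methyltransferases (22 PKMTs, 3 DNMTs, 8 PRMTs), each tested at 10 and 50 μM compound. Activity was read as ³H-methyl transfer from ³H-SAM in a radiometric assay done as previously described.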

[2] = biological target: T1, Protein arginine N-methyltransferase 6 (Homo sapiens, UniProt Q96LA8); assay: Time dependent inhibition of human PRMT6 pre-incubated for 1 to 30 mins using [3H]SAM as donor and [3H]methylated biotin-labeled peptide as substrate by scintillation proximity assay; conditions: TDE = time-dependent effect
Target sequence in this assay (Q96LA8 whole entry, looked up): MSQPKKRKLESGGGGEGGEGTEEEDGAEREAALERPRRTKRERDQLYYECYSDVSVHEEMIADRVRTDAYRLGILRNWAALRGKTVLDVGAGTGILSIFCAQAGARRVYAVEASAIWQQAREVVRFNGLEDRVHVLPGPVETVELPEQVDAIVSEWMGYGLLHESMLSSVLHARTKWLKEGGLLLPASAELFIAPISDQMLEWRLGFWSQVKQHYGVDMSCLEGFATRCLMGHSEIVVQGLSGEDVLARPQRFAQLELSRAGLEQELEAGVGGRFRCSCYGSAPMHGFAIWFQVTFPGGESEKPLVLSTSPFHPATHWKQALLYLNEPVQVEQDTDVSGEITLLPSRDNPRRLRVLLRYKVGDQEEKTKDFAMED

[3] = biological target: Protein arginine N-methyltransferase 9 (Homo sapiens) (UniProt Q6P2P2); assay: Inhibition of PRMT9 (unknown origin) assessed as reduction in incorporation of [3H]-labeled methyl group into biotinylated substrate using [3H-SAM] at 10 uM incubated for 1 hr by scintillation proximity assay; how it was run: as §1
Chain of Protein arginine N-methyltransferase 9 (Homo sapiens) (Q6P2P2 whole entry): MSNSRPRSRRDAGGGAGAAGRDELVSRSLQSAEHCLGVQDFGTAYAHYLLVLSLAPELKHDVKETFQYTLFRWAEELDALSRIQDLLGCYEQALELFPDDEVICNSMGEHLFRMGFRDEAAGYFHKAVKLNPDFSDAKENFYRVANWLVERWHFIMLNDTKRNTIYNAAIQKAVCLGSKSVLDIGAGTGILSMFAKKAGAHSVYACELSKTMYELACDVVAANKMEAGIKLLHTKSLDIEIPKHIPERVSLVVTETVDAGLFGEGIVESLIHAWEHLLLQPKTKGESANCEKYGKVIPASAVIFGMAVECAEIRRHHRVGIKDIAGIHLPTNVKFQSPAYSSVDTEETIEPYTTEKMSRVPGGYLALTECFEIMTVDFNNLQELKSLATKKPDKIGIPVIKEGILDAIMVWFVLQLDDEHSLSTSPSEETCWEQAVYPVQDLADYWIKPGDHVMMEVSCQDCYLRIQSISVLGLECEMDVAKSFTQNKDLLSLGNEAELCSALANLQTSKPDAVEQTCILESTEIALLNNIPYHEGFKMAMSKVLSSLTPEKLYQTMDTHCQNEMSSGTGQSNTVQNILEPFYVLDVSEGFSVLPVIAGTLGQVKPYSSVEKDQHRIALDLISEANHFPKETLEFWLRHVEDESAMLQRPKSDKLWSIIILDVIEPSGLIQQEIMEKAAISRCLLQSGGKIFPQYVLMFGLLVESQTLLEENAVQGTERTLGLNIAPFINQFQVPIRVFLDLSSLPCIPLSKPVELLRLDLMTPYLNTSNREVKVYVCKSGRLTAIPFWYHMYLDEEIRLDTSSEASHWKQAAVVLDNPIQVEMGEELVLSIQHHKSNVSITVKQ

[4] = biological target: Histone-lysine N-methyltransferase SUV39H1 (Homo sapiens) (UniProt O43463); assay: Inhibition of SUV39H1 (unknown origin) assessed as reduction in incorporation of [3H]-labeled methyl group into biotinylated substrate using [3H-SAM] at 10 uM incubated for 1 hr by scintillation proximity assay; how it was run: as §1
Chain of Histone-lysine N-methyltransferase SUV39H1 (Homo sapiens) (O43463 whole entry): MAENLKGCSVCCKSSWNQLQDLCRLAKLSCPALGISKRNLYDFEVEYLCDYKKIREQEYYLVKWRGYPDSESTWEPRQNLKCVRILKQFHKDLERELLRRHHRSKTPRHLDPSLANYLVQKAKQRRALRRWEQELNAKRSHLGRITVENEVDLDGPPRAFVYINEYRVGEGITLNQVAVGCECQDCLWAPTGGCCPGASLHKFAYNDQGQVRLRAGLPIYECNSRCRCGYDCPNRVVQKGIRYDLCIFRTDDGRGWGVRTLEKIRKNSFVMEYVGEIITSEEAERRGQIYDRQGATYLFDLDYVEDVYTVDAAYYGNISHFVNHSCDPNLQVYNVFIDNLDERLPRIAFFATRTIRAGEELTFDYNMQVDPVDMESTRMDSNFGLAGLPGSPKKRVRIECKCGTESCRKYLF

[5] = biological target: T2, Protein arginine N-methyltransferase 3 (Homo sapiens, UniProt O60678); assay: Inhibition of PRMT3 (unknown origin) assessed as reduction in incorporation of [3H]-labeled methyl group into biotinylated substrate using [3H-SAM] at 10 uM incubated for 1 hr by scintillation proximity assay; how it was run: as §1
Target sequence in this assay (O60678 2-531 limits assumed): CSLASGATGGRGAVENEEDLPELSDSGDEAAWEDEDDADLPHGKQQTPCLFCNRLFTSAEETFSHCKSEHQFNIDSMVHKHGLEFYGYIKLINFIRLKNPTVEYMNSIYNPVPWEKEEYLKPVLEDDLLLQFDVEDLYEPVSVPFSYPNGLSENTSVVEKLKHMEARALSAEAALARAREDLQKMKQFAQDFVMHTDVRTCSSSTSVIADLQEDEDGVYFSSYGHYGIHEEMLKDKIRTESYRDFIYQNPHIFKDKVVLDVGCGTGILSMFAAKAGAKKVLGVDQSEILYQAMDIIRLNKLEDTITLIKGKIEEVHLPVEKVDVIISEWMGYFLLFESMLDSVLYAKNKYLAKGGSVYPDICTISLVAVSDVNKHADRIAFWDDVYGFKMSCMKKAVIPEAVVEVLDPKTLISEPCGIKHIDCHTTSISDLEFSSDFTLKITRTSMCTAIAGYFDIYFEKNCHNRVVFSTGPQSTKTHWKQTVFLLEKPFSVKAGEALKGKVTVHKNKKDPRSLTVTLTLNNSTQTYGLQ

[6] = biological target: Protein arginine N-methyltransferase 1 (Homo sapiens, UniProt Q99873); assay: Inhibition of PRMT1 in human MCF7 cells assessed as reduction in H4R3me2a levels incubated for 2 days by fluorescence based assay; type: cell-based
How it was run: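 MCF7 cells with endogenous PRMT1 were treated with compound for 2 days, with MS023 (1 μM) as positive control. The H4R3me2a fluorescence signal was normalized to H4 and fitted nonlinearly to give IC50.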

[7] = biological target: T2, Protein arginine N-methyltransferase 3; assay: Inhibition of human PRMT3 using [3H]SAM as donor and [3H]methylated biotin-labeled peptide as substrate by scintillation proximity assay
How it was run: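 Compound titrated into the reaction; 1 h enzyme–compound preincubation stated for PRMT6. Methylated peptide captured on streptavidin/scintillant-coated plates and counted (cpm). IC50 from concentration–response, triplicate, mean ± SD.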
Target sequence in this assay (O60678 whole entry): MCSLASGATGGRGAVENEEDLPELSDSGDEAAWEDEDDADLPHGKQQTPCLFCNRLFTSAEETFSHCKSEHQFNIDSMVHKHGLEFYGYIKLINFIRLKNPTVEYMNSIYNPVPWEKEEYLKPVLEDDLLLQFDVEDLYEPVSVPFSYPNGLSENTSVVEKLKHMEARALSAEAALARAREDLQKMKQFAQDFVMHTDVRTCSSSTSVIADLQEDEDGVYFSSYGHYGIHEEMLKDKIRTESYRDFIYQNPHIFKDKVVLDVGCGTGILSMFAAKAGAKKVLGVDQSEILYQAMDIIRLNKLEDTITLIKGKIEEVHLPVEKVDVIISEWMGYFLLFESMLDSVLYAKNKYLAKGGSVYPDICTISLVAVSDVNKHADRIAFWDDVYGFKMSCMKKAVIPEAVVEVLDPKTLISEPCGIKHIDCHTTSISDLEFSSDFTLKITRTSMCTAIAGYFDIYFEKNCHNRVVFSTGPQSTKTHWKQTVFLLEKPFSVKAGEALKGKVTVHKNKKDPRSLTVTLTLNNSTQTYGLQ

[8] = biological target: T2, Protein arginine N-methyltransferase 3; assay: Covalent binding affinity to human PRMT3 assessed as covalent adduct. formation at 300 uM pre-incubated for 1 hr by mass spectrometry
How it was run: (§2)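 PRMT protein at 15 μM was incubated 1 h at room temperature with a 20-fold molar excess of inhibitor (300 μM). The reaction was quenched with 0.1% aqueous TFA, separated by HPLC (5–95% acetonitrile in water) and analysed by ESI time-of-flight LC/MS for protein–ligand adduct mass.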
Target sequence in this assay (O60678 2-531 limits assumed): as the sequence (O60678 2-531 limits assumed) above

[9] = biological target: T1, Protein arginine N-methyltransferase 6; assay: Inhibition of Flag-tagged PRMT6 (unknown origin) expressed in HEK293 cells incubated for 20 hrs assessed as reduction in H3R2me2a levels; type: cell-based
[10] = biological target: Histone-lysine N-methyltransferase SMYD3 (Homo sapiens) (UniProt Q9H7B4); assay: Inhibition of SMYD3 (unknown origin) assessed as reduction in incorporation of [3H]-labeled methyl group into biotinylated substrate using [3H-SAM] at 10 uM incubated for 1 hr by scintillation proximity assay; how it was run: as §1
Chain of Histone-lysine N-methyltransferase SMYD3 (Homo sapiens) (Q9H7B4 whole entry): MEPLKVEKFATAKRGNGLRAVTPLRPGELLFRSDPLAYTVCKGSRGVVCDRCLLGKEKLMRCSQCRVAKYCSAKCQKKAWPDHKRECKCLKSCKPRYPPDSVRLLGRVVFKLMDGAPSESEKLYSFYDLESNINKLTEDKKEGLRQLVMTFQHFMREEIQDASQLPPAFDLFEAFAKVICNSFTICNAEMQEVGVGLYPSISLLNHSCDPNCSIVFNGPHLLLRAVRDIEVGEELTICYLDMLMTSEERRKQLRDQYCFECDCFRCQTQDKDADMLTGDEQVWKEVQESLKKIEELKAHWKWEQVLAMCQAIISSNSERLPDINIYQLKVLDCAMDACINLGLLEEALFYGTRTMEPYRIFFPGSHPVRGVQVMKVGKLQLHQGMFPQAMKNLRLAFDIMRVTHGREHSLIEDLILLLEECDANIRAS

[11] = tested on: MCF7; assay: Toxicity in human MCF7 cells assessed as reduction in cell viability up to 20 uM incubated for 3 days by CCK8 assay; type: cell-based; conditions: mcf7, 72 h
How it was run: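 Cells seeded 1×10^4 per well in triplicate, treated after 24 h with serial dilutions from 20 μM for 3 days; CCK-8 (WST-8) added, 4 h at 37 °C, absorbance at 450 nm; mean ± SD of three replicate experiments.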

[12] = biological target: T1, Protein arginine N-methyltransferase 6; assay: Inhibition of PRMT6 (unknown origin) assessed as reduction in incorporation of [3H]-labeled methyl group into biotinylated substrate using [3H-SAM] at 10 uM incubated for 1 hr by scintillation proximity assay; how it was run: as §1
Target sequence in this assay (Q96LA8 whole entry, looked up): as the sequence (Q96LA8 whole entry, looked up) above

[13] = biological target: Histone-lysine N-methyltransferase SETD2 (Homo sapiens) (UniProt Q9BYW2); assay: Inhibition of SETD2 (unknown origin) assessed as reduction in incorporation of [3H]-labeled methyl group into biotinylated substrate using [3H-SAM] at 10 uM incubated for 1 hr by scintillation proximity assay; how it was run: as §1
[14] = biological target: T1, Protein arginine N-methyltransferase 6; assay: Covalent binding affinity to human PRMT6 assessed as covalent adduct. formation at 300 uM pre-incubated for 1 hr by mass spectrometry; how it was run: as §2
Target sequence in this assay (Q96LA8 whole entry, looked up): as above

[15] = organism: Homo sapiens; assay: Inhibition of DNMT3A/3L (unknown origin) at 10 uM using un-biotinylated Poly(2'-deoxyinosinic-2'-deoxycytidylic acid) substrate using [3H-SAM] incubated for 1 hr by scintillation proximity assay; how it was run: as §1
[16] = biological target: Protein arginine N-methyltransferase 7 (Homo sapiens) (UniProt Q9NVM4); assay: Inhibition of PRMT7 (unknown origin) assessed as reduction in incorporation of [3H]-labeled methyl group into biotinylated substrate using [3H-SAM] at 10 uM incubated for 1 hr by scintillation proximity assay; how it was run: as §1
[17] = organism: Homo sapiens; assay: Selectivity index, ratio of IC50 for human PRMT8 to IC50 for human PRMT6
How it was run: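 Radiometric SPA: ³H-methyl transfer from ³H-SAM to biotin-labeled peptide, captured on streptavidin/scintillant-coated plate, counts per minute read; substrate and cofactor each at their Km for the enzyme; compound titrated; IC50 from triplicate determinations, mean ± SD.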

[18] = biological target: T3, Histone-arginine methyltransferase CARM1 (Homo sapiens) (UniProt Q86X55); assay: Covalent binding affinity to human PRMT4 assessed as covalent adduct. formation at 300 uM pre-incubated for 1 hr by mass spectrometry; how it was run: as §2
T3 sequence (whole entry): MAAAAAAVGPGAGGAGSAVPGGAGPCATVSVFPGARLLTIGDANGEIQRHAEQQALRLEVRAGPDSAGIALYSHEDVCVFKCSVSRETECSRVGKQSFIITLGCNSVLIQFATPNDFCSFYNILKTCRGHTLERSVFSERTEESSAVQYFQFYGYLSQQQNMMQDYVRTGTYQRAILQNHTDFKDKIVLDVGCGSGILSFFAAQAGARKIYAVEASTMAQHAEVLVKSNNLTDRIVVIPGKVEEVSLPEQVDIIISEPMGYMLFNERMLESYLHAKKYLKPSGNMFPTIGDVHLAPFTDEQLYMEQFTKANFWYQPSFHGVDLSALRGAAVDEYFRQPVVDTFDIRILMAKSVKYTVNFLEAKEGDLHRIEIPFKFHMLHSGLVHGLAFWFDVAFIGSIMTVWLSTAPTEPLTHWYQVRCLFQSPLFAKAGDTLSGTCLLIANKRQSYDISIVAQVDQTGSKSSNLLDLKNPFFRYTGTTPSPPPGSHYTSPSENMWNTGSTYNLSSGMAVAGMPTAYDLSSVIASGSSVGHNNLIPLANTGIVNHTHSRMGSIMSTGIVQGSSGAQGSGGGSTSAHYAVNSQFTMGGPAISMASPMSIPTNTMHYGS

C=CC(=O)Nc1cccc(-c2c[nH]cc2CN(C)CCN)c1
inhibition [1]: inactive | inhibition [2]: Tde | inhibition [3]: inactive | inhibition [4]: inactive | inhibition [5]: > 90% | IC50 [6]: 5.6 µM | inhibition [6]: Dose-dependent effect | IC50 [7]: 3 µM | Activity [8]: inactive | IC50 [9]: 1.3 µM | inhibition [9]: Dose-dependent effect | inhibition [10]: inactive | Activity [11]: Non-Toxic | inhibition [12]: > 90% | inhibition [13]: inactive | Activity [14]: Active | inhibition [15]: inactive | inhibition [16]: inactive | Ratio IC50 [17]: 6 | Activity [18]: inactive
